Results from ChEMBL document CHEMBL3120133, “Discovery of a potent boronic acid derived inhibitor of the HCV RNA-dependent RNA polymerase” (J Med Chem, 2014).
The source made the active and inactive calls. The calls are words filed in the database; no cut-off is given here.

Columns and labels:
Hepatitis C virus [1] = assay: Antiviral activity against wild type Hepatitis C virus genotype 1a infected in human HuH7 cells assessed as inhibition of viral replication after 48 hrs by luciferase reporter gene assay; assay type: functional, organism-based, Hepacivirus hominis; settings: subtype 1a, Huh-7, 48 h
Procedure, shortened: (§1)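 Replicon-based readout (stable and transient replicon formats) in place of virus infection, with compound present for 2 days before EC50 determination.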

[2] = Inhibition of C-terminal 6xHis-tagged Hepatitis C virus genotype 1b BK NS5B Cdelta21 RNA dependent RNA polymerase L47Q/F101Y/[…] mutant after 30 mins in presence of [alpha-33P]; set-up: species or system Hepatitis C virus (isolate BK)
Hepatitis C virus [3] = assay: Antiviral activity against wild type Hepatitis C virus genotype 1b infected in human HuH7 cells assessed as inhibition of viral replication after 48 hrs by luciferase reporter gene assay; assay type: functional, organism-based, Hepacivirus hominis; settings: Huh-7, 48 h; procedure, shortened: as §1
[4] = target: RNA-directed RNA polymerase (Hepacivirus hominis, UniProt O39930, C316N); assay: Inhibition of Hepatitis C virus genotype 1b NS5B Cdelta21 RNA dependent RNA polymerase 316N mutant using biotinylated polyC:oligoG/[alpha-P33]-GTP as template/substrate preincubated for 15 mins followed by template/substrate addition by scintillation proximity assay; set-up: species or system Hepatitis C virus subtype 1b
Procedure, shortened: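 Isolated NS5B at 30 nM was preincubated with inhibitor for 15 min before reaction start. The IC50 was determined from the polymerase assay.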

Hepatitis C virus [5] = assay: Antiviral activity against wild type Hepatitis C virus genotype 1b harboring C316F mutant infected in human HuH7 cells assessed as inhibition of viral replication after 72 hrs by Bright-glo luciferase reporter gene assay; assay type: functional, organism-based, Hepacivirus hominis; settings: Huh-7, 72 h
[6] = test system: Hepatitis C virus (isolate BK); assay: Inhibition of C-terminal 6xHis-tagged Hepatitis C virus genotype 1b BK NS5B Cdelta21 RNA dependent RNA polymerase L47Q/F101Y/[…] mutant expressed in Escherichia coli BL21(DE3) using radiolabelled CTP/5'-A(8)CG-3' as substrate/template assessed as inhibition of pCpG dimer formation at 0.016 to 10 uM
Hepatitis C virus [7] = assay: Antiviral activity against wild type Hepatitis C virus genotype 1a harboring C316Y mutant infected in human HuH7 cells assessed as inhibition of viral replication after 48 hrs by luciferase reporter gene assay; assay type: functional, organism-based, Hepacivirus hominis; settings: subtype 1a, Huh-7, 48 h
Hepatitis C virus [8] = assay: Antiviral activity against wild type Hepatitis C virus genotype 1b harboring C316N mutant infected in human HuH7 cells assessed as inhibition of viral replication after 48 hrs by luciferase reporter gene assay; assay type: functional, organism-based, Hepacivirus hominis; settings: Huh-7, 48 h
Hepatitis C virus [9] = assay: Antiviral activity against wild type Hepatitis C virus genotype 1b harboring S365T mutant infected in human HuH7 cells assessed as inhibition of viral replication after 72 hrs by Bright-glo luciferase reporter gene assay; assay type: functional, organism-based, Hepacivirus hominis; settings: Huh-7, 72 h
Hepatitis C virus [10] = assay: Antiviral activity against wild type Hepatitis C virus genotype 1b harboring C316Y mutant infected in human HuH7 cells assessed as inhibition of viral replication after 72 hrs by Bright-glo luciferase reporter gene assay; assay type: functional, organism-based, Hepacivirus hominis; settings: Huh-7, 72 h
[11] = test system: RNA-directed RNA polymerase (Hepacivirus hominis), O39930 [C316N]; assay: Binding affinity to Hepatitis C virus genotype 1b NS5B Cdelta21 RNA dependent RNA polymerase 316N mutant assessed as dissociation half life at 0.6 uM by LC-MS/MS analysis; settings: Hepatitis C virus subtype 1b
Procedure, shortened: (§2)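 NS5B∆21 GT1b 316N (10 uM) saturated with 12uM inhibitor to pre-form the complex, then diluted 20-fold into 10 uM of the competing Palm II inhibitor to block rebinding. Bound compound was separated from free by rapid size-exclusion filtration over time, and both inhibitors were quantified by LC-MS. Off-rates were fitted to a single or two-phase exponential to give t1/2.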

[12] = Bioavailability in Sprague-Dawley rat at 1 mg/kg, iv and 5 mg/kg, po; assay type: ADME, organism-based; settings: in vivo
[13] = Clearance in Sprague-Dawley rat at 1 mg/kg, iv and 5 mg/kg, po; assay type: ADME, organism-based; settings: in vivo
Huh-7 = assay: Cytotoxicity in human HuH7 cells assessed as cell viability after 72 hrs by CellTitre-glo luminescence assay; assay type: cell-based; settings: huh-7, 72 h
[14] = Stability of the compound; assay type: physicochemical
[15] = test system: RNA-directed RNA polymerase (Hepacivirus hominis), O39930 [C316N]; assay: Binding affinity to Hepatitis C virus genotype 1b NS5B Cdelta21 RNA dependent RNA polymerase 316N mutant assessed as dissociation half life at 10 uM by LC-MS/MS analysis; settings: Hepatitis C virus subtype 1b; procedure, shortened: as §2

Chain of RNA-directed RNA polymerase (Hepacivirus hominis), O39930 [C316N] (O39930 entry or part of it C316N): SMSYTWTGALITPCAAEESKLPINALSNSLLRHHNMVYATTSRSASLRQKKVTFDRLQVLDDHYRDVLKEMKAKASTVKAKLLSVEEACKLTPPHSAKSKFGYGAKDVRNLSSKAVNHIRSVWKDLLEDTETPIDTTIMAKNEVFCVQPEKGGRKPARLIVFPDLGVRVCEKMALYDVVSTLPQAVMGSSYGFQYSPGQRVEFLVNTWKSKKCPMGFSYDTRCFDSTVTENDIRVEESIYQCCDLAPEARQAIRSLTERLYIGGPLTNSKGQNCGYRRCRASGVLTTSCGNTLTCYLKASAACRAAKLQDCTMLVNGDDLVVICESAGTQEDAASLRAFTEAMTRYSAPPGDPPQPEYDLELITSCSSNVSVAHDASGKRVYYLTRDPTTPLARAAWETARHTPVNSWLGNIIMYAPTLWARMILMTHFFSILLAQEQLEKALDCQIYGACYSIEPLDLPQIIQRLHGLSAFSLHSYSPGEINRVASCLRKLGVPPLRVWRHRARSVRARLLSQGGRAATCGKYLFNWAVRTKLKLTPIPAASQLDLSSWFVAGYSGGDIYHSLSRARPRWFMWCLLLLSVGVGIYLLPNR
Chain of RNA-directed RNA polymerase (O39930 entry or part of it C316N): as above

| SMILES | EC50 (Hepatitis C virus [1]) [nM] | IC50 [2] [nM] | EC50 (Hepatitis C virus [3]) [nM] | IC50 [4] [nM] | EC50 (Hepatitis C virus [5]) [nM] | inhibition [6] | EC50 (Hepatitis C virus [7]) [nM] | EC50 (Hepatitis C virus [8]) [nM] | EC50 (Hepatitis C virus [9]) [nM] | EC50 (Hepatitis C virus [10]) [nM] | T1/2 [11] [h] | bioavailability [12] [%] | clearance [13] [mL/min/kg] | Activity (Huh-7) | Stability [14] | T1/2 [15] [h] |
| --- | --- | --- | --- | --- | --- | --- | --- | --- | --- | --- | --- | --- | --- | --- | --- | --- |
| CNC(=O)c1c(-c2ccc(F)cc2)oc2cc(N(Cc3ccc(B(O)O)c(F)c3)S(C)(=O)=O)c(C3CC3)cc12 | 3 | 50 | 1.7 | 130 | 3.8 | Active | 3.2 | 1.9 | 4.2 | 1.4 | 4.3 | – | – | – | – | – |
| CNC(=O)c1c(-c2ccc(F)cc2)oc2cc(N(Cc3ccc4c(c3)CCOB4O)S(C)(=O)=O)c(C3CC3)cc12 | 7 | 40 | 4.2 | – | – | – | 350 | 9 | – | – | – | – | – | – | – | – |
| CNC(=O)c1c(-c2ccc(F)cc2)oc2cc(N(Cc3ccc(B(O)O)cc3)S(C)(=O)=O)c(C3CC3)cc12 | 2.7 | 32 | 2.6 | – | – | – | 120 | 13 | – | – | – | < 3 | 36 | – | – | – |
| CNC(=O)c1c(-c2ccc(F)cc2)oc2cc(N(CC3CCB(O)OC3)S(C)(=O)=O)c(C3CC3)cc12 (racemic) | 9.7 | 63 | 6.4 | – | – | – | – | 56 | – | – | – | – | – | Non-toxic | Stable | – |
| CNC(=O)c1c(-c2ccc(F)cc2)oc2cc(N(CCO)S(C)(=O)=O)c(C3CC3)cc12 [NESBUVIR] | 27 | 40 | 18 | 160 | 2500 | – | 1900 | 100 | 1300 | 420 | – | – | – | – | – | 1.7 |
| CNC(=O)c1c(-c2ccc(F)cc2)oc2cc(N(Cc3ccc(S(=O)(=O)O)cc3)S(C)(=O)=O)c(C3CC3)cc12 | > 5000 | 16 | 1800 | – | – | – | – | > 5000 | – | – | – | – | – | – | – | – |
| CNC(=O)c1c(-c2ccc(F)cc2)oc2cc(N(Cc3ccc(B(O)O)c(C)c3)S(C)(=O)=O)c(C3CC3)cc12 | 4.8 | 80 | 2.2 | – | – | – | – | 5.4 | – | – | – | – | – | – | – | – |
| CNC(=O)c1c(-c2ccc(F)cc2)oc2cc(N(CC3=CB(O)OC3)S(C)(=O)=O)c(C3CC3)cc12 | 9.6 | 50 | 1.9 | – | – | – | – | 13 | – | – | – | – | – | Non-toxic | Stable | – |
| CNC(=O)c1c(-c2ccc(F)cc2)oc2cc(N(Cc3cccc4c3COB4O)S(C)(=O)=O)c(C3CC3)cc12 | 17 | 32 | 4.9 | – | – | – | – | 110 | – | – | – | – | – | – | – | – |
| CNC(=O)c1c(-c2ccc(F)cc2)oc2cc(N(CC3CCOB(O)C3)S(C)(=O)=O)c(C3CC3)cc12 (racemic) | 9.1 | 80 | 3.7 | – | – | – | – | 38 | – | – | – | – | – | Non-toxic | Stable | – |
| CNC(=O)c1c(-c2ccc(F)cc2)oc2cc(N(C[C@H]3COB(O)C3)S(C)(=O)=O)c(C3CC3)cc12 | 5.3 | 50 | 2.9 | – | – | – | – | 11 | – | – | – | – | 32 | Non-toxic | Stable | – |
| CNC(=O)c1c(-c2ccc(F)cc2)oc2cc(N(CCOCB(O)O)S(C)(=O)=O)c(C3CC3)cc12 | 6.7 | 40 | 3.2 | – | – | – | – | 3.9 | – | – | – | – | 25 | – | – | – |
| CNC(=O)c1c(-c2ccc(F)cc2)oc2cc(N(CCC3OB(O)c4ccccc43)S(C)(=O)=O)c(C3CC3)cc12 (racemic) | 7.4 | 32 | 3.5 | – | – | – | 790 | 12 | – | – | – | – | – | – | – | – |
| CNC(=O)c1c(-c2ccc(F)cc2)oc2cc(N(Cc3cccc(B(O)O)c3)S(C)(=O)=O)c(C3CC3)cc12 | 8.8 | 30 | 6.9 | – | – | – | – | 120 | – | – | – | – | – | – | – | – |
| CCOP(=O)(OCC)c1ccc(CN(c2cc3oc(-c4ccc(F)cc4)c(C(=O)NC)c3cc2C2CC2)S(C)(=O)=O)cc1 | 36 | 100 | 20 | – | – | – | – | 480 | – | – | – | – | – | – | – | – |
| CNC(=O)c1c(-c2ccc(F)cc2)oc2cc(N(Cc3ccc(P(=O)(O)O)cc3)S(C)(=O)=O)c(C3CC3)cc12 | 2200 | 20 | 760 | – | – | – | – | > 5000 | – | – | – | – | – | – | – | – |
| CNC(=O)c1c(-c2ccc(F)cc2)oc2cc(N(CC3CCB(O)O3)S(C)(=O)=O)c(C3CC3)cc12 (racemic) | 8.8 | 100 | 6.5 | – | – | – | – | 52 | – | – | – | – | – | Non-toxic | Stable | – |
| CNC(=O)c1c(-c2ccc(F)cc2)oc2cc(N(Cc3ccc4c(c3)COB4O)S(C)(=O)=O)c(C3CC3)cc12 | 9.5 | 40 | 2.7 | – | – | – | – | 16 | – | – | – | – | – | – | – | – |
| CNC(=O)c1c(-c2ccc(F)cc2)oc2cc(N(C[C@@H]3COB(O)C3)S(C)(=O)=O)c(C3CC3)cc12 | 7.6 | 63 | 4.6 | – | 37 | – | 830 | 13 | 6.5 | 11 | – | – | 6.6 | – | – | – |
| CNC(=O)c1c(-c2ccc(F)cc2)oc2cc(N(Cc3cc(F)c4c(c3)COB4O)S(C)(=O)=O)c(C3CC3)cc12 | 5.8 | 32 | 3.2 | – | 110 | – | 190 | 12 | 84 | 16 | – | – | – | – | – | – |
| CNC(=O)c1c(-c2ccc(F)cc2)oc2cc(N(Cc3ccc(C(=O)O)cc3)S(C)(=O)=O)c(C3CC3)cc12 | 290 | 25 | 150 | – | – | – | – | 3200 | – | – | – | – | – | – | – | – |
| CNC(=O)c1c(-c2ccc(F)cc2)oc2cc(N(CC3COB(O)C3)S(C)(=O)=O)c(C3CC3)cc12 (racemic) | 2.9 | 50 | 2.8 | – | – | – | – | 7.6 | – | – | – | – | – | Non-toxic | Stable | – |
| CNC(=O)c1c(-c2ccc(F)cc2)oc2cc(N(CCC3COB(O)C3)S(C)(=O)=O)c(C3CC3)cc12 (racemic) | 6.1 | 50 | 3.1 | – | – | – | – | 5.6 | – | – | – | – | – | Non-toxic | Stable | – |
| CNC(=O)c1c(-c2ccc(F)cc2)oc2cc(N(Cc3ccccc3)S(C)(=O)=O)c(C3CC3)cc12 | 58 | 50 | 18 | – | – | – | – | 440 | – | – | – | – | – | – | – | – |
| CNC(=O)c1c(-c2ccc(F)cc2)oc2cc(N(Cc3ccc4c(c3)B(O)OC4)S(C)(=O)=O)c(C3CC3)cc12 | 7.4 | 32 | 4.9 | – | – | – | – | 64 | – | – | – | – | – | – | – | – |
| CNC(=O)c1c(-c2ccc(F)cc2)oc2cc(N(Cc3ccc(B(O)O)c(OC)c3)S(C)(=O)=O)c(C3CC3)cc12 | 12 | 100 | 3.6 | – | – | – | – | 50 | – | – | – | – | – | – | – | – |
